Data on five compounds can be found in ChEMBL document CHEMBL4680088, “Highly Effective Dual-Function Near-Infrared (NIR) Photosensitizer for Fluorescence Imaging and Photodynamic Therapy (PDT) of Cancer” (J Med Chem, 2016).

The nature of data set [1]: Drug uptake in tumor of BALB/c mouse xenografted with […] cells at 0.25 umol/kg, iv measured at 24 hrs by fluorescence imaging. As to conditions: in vivo, dose 0.25 µmol/kg. The data set is classed as ADME, organism-based, Neoplasm. Put shortly: (§1)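 Subcutaneous Colon 26 tumors (~50 mm3) on the shoulder of BALB/c mice, 3 mice/group. Photosensitizer 0.25 μmol/kg iv in 1% Tween 80/D5W. Under isoflurane, Maestro spectral imaging used the Deep Red filter set (Ex 671–705 nm, Em 750 nm long-pass, 2 s exposure). Images taken at 4, 8, 12, 24 and 48 h; unmixed tumor signal quantified.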
A general note: In xenograft studies the graft and the host belong to different species.

For data set [2], the system named is Colon 26. The data set is described as follows: (§2) Photodynamic therapy against […] cells xenografted in BALB/c mouse assessed as reduction tumor volumes by measuring tumor cure response at 0.25 umol/kg, iv exposed to laser light at 787 nm at a dose of 135 J/cm2 and 35 mW/cm2 after 24 hrs post dose measured at day 60 post dose. As to conditions: dose 0.25 µmol/kg, time 60.0 day. The data set is classed as functional.

Data set [3] relates to Colon 26. Kind of data set: Photodynamic therapy against […] cells assessed as reduction in cell viability at 0.025 uM incubated for 24 hrs followed by exposure to light at 787 nm in the range of 0-1.0 J/cm2 irradiation by MTT assay. In kind it is functional, cell-based. The procedure, abridged:
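Murine Colon 26 cells (3600/well) exposed to 0.025 μM photosensitizer for 24 h. Irradiated at 787 nm from a tunable dye laser, 0–1.0 J/cm2 at 3.2 mW/cm2. MTT added 48 h after light. Blank-subtracted OD divided by untreated OD for each light dose gave percent survival. Single experiment in triplicate.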
(In general: Formazan colour is commonly taken as a measure of viable cells.)

Data set [4] has as its system Colon 26. Kind of data set: Photodynamic therapy against […] cells assessed as reduction in cell viability at 0.1 to 0.4 uM incubated for 24 hrs followed by exposure to 0.25J/cm2 irradiation by MTT assay. The data set is classed as functional, cell-based. As to conditions: dose 0.1-0.4 µM. The procedure, abridged: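 Murine Colon 26 cells (3600/well) exposed to a range of photosensitizer concentrations for 24 h, then irradiated at 787 nm, 0.25 J/cm2 (3.2 mW/cm2). MTT readout 48 h after light. Percent survival taken relative to untreated cells after blank subtraction. Experiments done in triplicate.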

The nature of data set [5]: Drug uptake in tumor of BALB/c mouse xenografted with […] cells at 0.25 umol/kg, iv measured after 4 hrs by fluorescence imaging. As to conditions: in vivo, dose 0.25 µmol/kg. The data set is classed as ADME, organism-based, Neoplasm. Put shortly: as §1
Data set [6] has as its system Colon 26. Kind of data set: Photodynamic therapy against […] cells xenografted in BALB/c mouse assessed as reduction tumor volumes by measuring tumor response at 0.25 umol/kg, iv exposed to laser light at 787 nm at a dose of 135 J/cm2 and 35 mW/cm2 after 12 hrs post dose measured at day 60 post dose. In kind it is functional, organism-based. As to conditions: dose 0.25 µmol/kg, time 60.0 day.

For data set [7], the system named is Colon 26. The data set is described as follows: Photodynamic therapy against […] cells xenografted in BALB/c mouse assessed as reduction tumor volumes by measuring tumor response at 0.25 umol/kg, iv exposed to laser light at 787 nm at a dose of 135 J/cm2 and 35 mW/cm2 after 48 hrs post dose measured at day 60 post dose. The data set is classed as functional, organism-based. As to conditions: dose 0.25 µmol/kg, time 60.0 day.

The nature of data set [8]: Photosensitizing activity in mouse Colon 26 cells assessed as induction of STAT3 cross-linking at 15 nM incubated for 24 hrs followed exposure to irradiation at 797 nm light (3 J/cm2) by Western blotting analysis. (Immunoblotting shows a protein as a band on a membrane.)
Data set [9] is described as follows: Photosensitizing activity in mouse Colon 26 cells assessed as induction of STAT3 cross-linking at 30 nM incubated for 24 hrs followed exposure to irradiation at 797 nm light (3 J/cm2) by Western blotting analysis.
Data set [10] is described as follows: Photosensitizing activity in mouse Colon 26 cells assessed as induction of STAT3 cross-linking at 60 nM incubated for 24 hrs followed exposure to irradiation at 797 nm light (3 J/cm2) by Western blotting analysis.
A short description of data set [11]: Photosensitizing activity in mouse Colon 26 cells assessed as induction of STAT3 cross-linking at 125 nM incubated for 24 hrs followed exposure to irradiation at 797 nm light (3 J/cm2) by Western blotting analysis.
Data set [12] is described as follows: Photosensitizing activity in mouse Colon 26 cells assessed as induction of STAT3 cross-linking at 250 nM incubated for 24 hrs followed exposure to irradiation at 797 nm light (3 J/cm2) by Western blotting analysis.
For data set [13], the system named is Mus musculus. Kind of data set: Photosensitizing activity in BALB/c mouse implanted with mouse Colon 26 cells assessed as induction of STAT3 cross-linking at 0.47 umol/kg, iv for 24 hrs followed by exposure to laser light at 787 nm by Western blotting analysis. As to conditions: BALB/c m, dose 0.47 µmol/kg.
Data set [14] is described as follows: Drug uptake in tumor of BALB/c mouse xenografted with […] cells at 0.25 umol/kg, iv measured after 24 by fluorescence imaging. The data set is classed as ADME, organism-based, Neoplasm. As to conditions: in vivo, 24 h, dose 0.25 µmol/kg. The procedure, abridged:
as §1

The nature of data set [15]: as §2. In kind it is functional. Further details: scale not given: the % may be the effect or the level left. As to conditions: dose 0.25 µmol/kg; time 60 day.
Data set [16] can be described thus: Drug uptake in tumor of BALB/c mouse xenografted with mouse 4T1 cells at 0.25 umol/kg, iv measured after 24 hrs by fluorescence imaging based IVIS spectrum-CT method. In kind it is ADME, organism-based, BALB/c m, Neoplasm. As to conditions: in vivo, dose 0.25 µmol/kg. The procedure, abridged: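 BALB/c mice (3/group) were given 4T1-luc cells iv to seed lung tumors, and bioluminescence was imaged at day 9. Photosensitizer 0.25 μmol/kg iv, then fluorescence imaging at 24 h on IVIS Spectrum-CT (Ex 785 nm, Em >830 nm). The fluorescence image was merged with bioluminescence.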

A short description of data set [17]: Skin phototoxicity in BALB/c mouse assessed as foot response at 0.25 umol/kg, iv after 24 to 96 hrs post dose followed by mouse restrainment and one hind foot illumination with solar light for 30 mins. The data set is classed as organism-based, BALB/c m. As to conditions: in vivo, 0.5 h, time 24-96 hrs, dose 0.25 µmol/kg. The procedure, abridged: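 Non-tumor BALB/c mice given photosensitizer 0.25 μmol/kg iv. At 24, 48, 72 or 96 h (3 mice/group), one hind foot was illuminated for 30 min; the other foot served as control. Edema, erythema, epilation and desquamation scored 0 (normal) to 3 (loss of foot), followed for 4 more days.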

Data set [18] in a line: Stability in mouse Colon 26 cells culture media assessed as hydrolysis of methyl ester to carboxylic acid incubated for 24 hrs by TLC analysis. As to conditions: colon 26, 24 h.
Data set [19] relates to Colon 26 (mouse). The data set is described as follows: Drug uptake in tumor of BALB/c mouse xenografted with mouse Colon 26 cells at 0.25 umol/kg, iv measured after 24 hrs followed by exposure to 787 nm light and stoppage of irradiation at regular intervals up to 30 mins by fluorescence imaging based IVIS spectrum-CT method. As to conditions: in vivo, at 0.25 µmol/kg.
A short description of data set [20]: Drug uptake in tumor of BALB/c mouse xenografted with […] cells at 1 umol/kg, iv measured after 24 to 48 hrs using 14C-labeled cpd by scintillation counting method. As to conditions: in vivo, time 24-48 hrs, dose 1 µmol/kg. In kind it is ADME, organism-based, Neoplasm. The procedure, abridged:
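Colon 26 tumor-bearing BALB/c mice (~50 mm3) received 14C-labeled compound 1.0 μmol/kg iv (0.1 μCi/mouse), 3 mice/time point. Mice euthanized at 24, 48 and 72 h; tumor and muscle removed, weighed and solubilized overnight at 50 °C. Radioactivity counted; results given as mean cpm/g tissue ± SD.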

Active and inactive are the calls of the source. The rule behind the calls is not given here.

Consider `CCCCO[C@@H](C)c1c(C)c2cc3nc(c4c5[nH]c(cc6nc(cc1[nH]2)[C@H](C)[C@H]6CC)c(C)c5C(=O)N(CCCC)C4=O)[C@@H](CCC(=O)OC)[C@@H]3C`, for which the Drug uptake entry in [1] is given as “Active”. For the same compound, the result in [2] and in data set [3] was Active.

Regarding `CCCCOC(C)c1c(C)c2cc3nc(c4c5[nH]c(cc6nc(cc1[nH]2)[C@H](C)[C@H]6CC)c(C)c5C(=O)N(CCCC)C4=O)[C@@H](CCC(=O)O)[C@@H]3C` (some centres not stated), the result in [4] and in [13] was Active. For the same compound, the Drug uptake result in [5] is recorded as “Active”. For the same compound, the result in [6] and in [7] was inactive. Moreover, the Activity in data set [8] is on record as 0.3%; in [9] it was 1.2%; in [10] it was 5.8%; in [11], 9%; in data set [12], 15%.

As to `CCCCOC(C)c1c(C)c2cc3nc(c4c5[nH]c(cc6nc(cc1[nH]2)[C@H](C)[C@H]6CC)c(C)c5C(=O)N(CCCC)C4=O)[C@@H](CCC(=O)OC)[C@@H]3C` (some centres not stated), the outcome in [4] and in data set [13] was Active. Further, the Drug uptake entry in [1] is “Active”; in data set [14], “Not Active”; in data set [16], “Active”; in [19], 40%. The Activity in data set [15] is recorded as 80%; in data set [17] it was “Non-Toxic”; in data set [8], 0.1%; in data set [9], 0.2%; in [10] it was 0.5%; in [11] it was 1.5%. In addition, in data set [12], the Activity stood at 2.4%. Besides, in data set [7], the outcome was inactive. In addition, the Stabilty result in data set [18] is “Stable”.

As to `CCCCO[C@H](C)c1c(C)c2cc3nc(c4c5[nH]c(cc6nc(cc1[nH]2)[C@H](C)[C@H]6CC)c(C)c5C(=O)N(CCCC)C4=O)[C@@H](CCC(=O)OC)[C@@H]3C`, the Drug uptake entry in data set [1] is recorded as “Active”. For the same compound, the outcome in data set [2] and in data set [3] was Active.

Take `CCCCN1C(=O)c2c3nc(cc4[nH]c(cc5nc(cc6[nH]c2c(c6C)C1=O)[C@H](CC)[C@H]5C)c(C(C)O[14CH2]CCC)c4C)[C@@H](C)[C@@H]3CCC(=O)OC` (some centres not stated): the Drug uptake entry in [20] was “Active”.
